Reference: ChEMBL document CHEMBL1138311, “Design and synthesis of novel and potent inhibitors of the type II transmembrane serine protease, matriptase, based upon the sunflower trypsin inhibitor-1” (J Med Chem, 2007)
Activity calls are given as the source filed them. The rule behind the calls is not given here.

How the values were obtained:
[1] = molecular target: Prothrombin (Bos taurus, UniProt P00735); assay: (§1) Inhibition of bovine thrombin
Outline: (§2)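 Room-temperature fluorogenic assay in 100 mM Tris-HCl (pH 8.5) with 100 mg/mL BSA. Enzyme and inhibitor were preincubated, then N-tBoc-Leu-Arg-Arg-AMC substrate was added. Hydrolysis was followed by fluorescence (ex 360 nm, em 480 nm) at six to seven inhibitor concentrations. Ki was taken from Dixon plots of two data sets at different substrate concentrations.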

[2] = Selectivity for human matriptase over bovine thrombin
Outline: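 Enzyme was preincubated with inhibitor before substrate addition. Matriptase substrate: t-Boc-Gln-Ala-Arg-AMC; thrombin substrate: N-tBoc-Leu-Arg-Arg-AMC. AMC release read at ex 360/em 480 nm over six to seven inhibitor concentrations. Ki from Dixon plots using two substrate concentrations.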

[3] = molecular target: T1, Suppressor of tumorigenicity 14 protein (Homo sapiens, UniProt Q9Y5Y6); assay: Inhibition of human matriptase
T1 sequence (Q9Y5Y6 whole entry): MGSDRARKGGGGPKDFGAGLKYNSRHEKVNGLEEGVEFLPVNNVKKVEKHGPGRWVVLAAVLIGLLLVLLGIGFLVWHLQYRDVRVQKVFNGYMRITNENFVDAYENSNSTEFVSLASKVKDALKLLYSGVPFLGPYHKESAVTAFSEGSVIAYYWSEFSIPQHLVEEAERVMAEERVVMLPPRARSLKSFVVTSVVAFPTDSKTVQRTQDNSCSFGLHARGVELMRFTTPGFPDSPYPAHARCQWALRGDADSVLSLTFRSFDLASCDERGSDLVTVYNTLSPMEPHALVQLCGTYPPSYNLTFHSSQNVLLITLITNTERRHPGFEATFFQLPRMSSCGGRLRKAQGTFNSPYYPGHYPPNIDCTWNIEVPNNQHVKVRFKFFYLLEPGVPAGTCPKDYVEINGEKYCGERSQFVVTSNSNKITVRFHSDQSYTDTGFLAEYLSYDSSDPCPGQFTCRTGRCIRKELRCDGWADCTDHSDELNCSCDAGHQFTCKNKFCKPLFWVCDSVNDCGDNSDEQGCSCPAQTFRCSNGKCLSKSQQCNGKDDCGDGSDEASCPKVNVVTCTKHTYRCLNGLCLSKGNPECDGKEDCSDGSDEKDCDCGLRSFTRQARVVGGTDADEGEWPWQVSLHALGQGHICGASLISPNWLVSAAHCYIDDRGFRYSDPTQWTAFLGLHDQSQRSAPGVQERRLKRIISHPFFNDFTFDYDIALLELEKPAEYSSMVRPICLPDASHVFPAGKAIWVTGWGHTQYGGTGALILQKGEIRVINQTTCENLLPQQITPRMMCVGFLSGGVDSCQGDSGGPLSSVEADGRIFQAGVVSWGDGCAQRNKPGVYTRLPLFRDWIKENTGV
Outline: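 Run at room temperature in 100 mM Tris-HCl (pH 8.5) with 100 mg/mL BSA. Enzyme and inhibitor were preincubated, then t-Boc-Gln-Ala-Arg-AMC was added and fluorescence read at ex 360 nm, em 480 nm over six to seven inhibitor concentrations. Ki came from Dixon plots at two substrate concentrations. A second format used purified matriptase with t-Boc-Gln-Ala-Arg-AFC in 100 mM Tris (pH 8.3) with BSA.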

[4] = molecular target: Prothrombin (Bos taurus) (UniProt P00735); assay: as §1; outline: as §2

Structure (SMILES) | Ki [1] [µM] | Ratio Ki [2] | Ki [3] [µM] | Activity [4]
CC[C@H](C)[C@@H]1NC(=O)[C@@H]2CCCN2C(=O)[C@@H]2CCCN2C(=O)[C@H]([C@@H](C)CC)NC(=O)[C@H](CO)NC(=O)[C@H](CCCCN)NC(=O)[C@H]([C@@H](C)O)NC(=O)[C@@H]2CSSC[C@H](NC1=O)C(=O)N[C@@H](Cc1ccc(-c3ccccc3)cc1)C(=O)N1CCC[C@@H]1C(=O)N[C@@H](CC(=O)O)C(=O)NCC(=O)N[C@@H](CCCNC(=N)N)C(=O)N2 | 25.6 | 25.6 |  | 
CC[C@H](C)[C@@H]1NC(=O)[C@@H]2CCCN2C(=O)[C@@H]2CCCN2C(=O)[C@H]([C@@H](C)CC)NC(=O)[C@H](CO)NC(=O)[C@H](CCCCCN)NC(=O)[C@H]([C@@H](C)O)NC(=O)[C@@H]2CSSC[C@H](NC1=O)C(=O)N[C@@H](Cc1ccccc1)C(=O)N1CCC[C@@H]1C(=O)N[C@@H](CC(=O)O)C(=O)NCC(=O)N[C@@H](CCCNC(=N)N)C(=O)N2 | 45.6 | 1.6 |  | 
CC[C@H](C)[C@@H]1NC(=O)[C@@H]2CCCN2C(=O)[C@@H]2CCCN2C(=O)[C@H]([C@@H](C)CC)NC(=O)[C@H](CO)NC(=O)[C@H](CCCCN)NC(=O)[C@H]([C@@H](C)O)NC(=O)[C@@H]2CSSC[C@H](NC1=O)C(=O)N[C@@H](Cc1ccccc1)C(=O)N1CCC[C@@H]1C(=O)N[C@@H](CC(=O)O)C(=O)NCC(=O)N[C@@H](Cc1ccc(NC(=N)N)cc1)C(=O)N2 | 164 | 1.8 |  | 
CC[C@H](C)[C@@H]1NC(=O)[C@@H]2CCCN2C(=O)[C@@H]2CCCN2C(=O)[C@H]([C@@H](C)CC)NC(=O)[C@H](CO)NC(=O)[C@H](CCCCN)NC(=O)[C@H]([C@@H](C)O)NC(=O)[C@@H]2CSSC[C@H](NC1=O)C(=O)N[C@@H](Cc1ccccc1)C(=O)N1CCC[C@@H]1C(=O)N[C@@H](CC(=O)O)C(=O)NCC(=O)N[C@@H](CCCNC(=N)N)C(=O)N2 |  | 50 |  | 
CC[C@H](C)[C@@H]1NC(=O)[C@@H]2CCCN2C(=O)[C@@H]2CCCN2C(=O)[C@H]([C@@H](C)CC)NC(=O)[C@H](CO)NC(=O)[C@H](CCCCN)NC(=O)[C@H]([C@@H](C)O)NC(=O)[C@H](CO)NC(=O)[C@H](CCCNC(=N)N)NC(=O)CNC(=O)[C@H](CC(=O)O)NC(=O)[C@H]2CCCN2C(=O)[C@H](Cc2ccccc2)NC(=O)[C@H](CO)NC1=O | 40.4 | 0.38 |  | 
CC[C@H](C)[C@@H]1NC(=O)[C@@H]2CCCN2C(=O)[C@@H]2CCCN2C(=O)[C@H]([C@@H](C)CC)NC(=O)[C@H](CO)NC(=O)[C@H](CCCNC(=N)N)NC(=O)[C@H]([C@@H](C)O)NC(=O)[C@@H]2CSSC[C@H](NC1=O)C(=O)N[C@@H](Cc1ccccc1)C(=O)N1CCC[C@@H]1C(=O)N[C@@H](CC(=O)O)C(=O)NCC(=O)N[C@@H](CCCNC(=N)N)C(=O)N2 | 0.86 | 0.18 |  | 
CC[C@H](C)[C@@H]1NC(=O)[C@@H]2CCCN2C(=O)[C@@H]2CCCN2C(=O)[C@H]([C@@H](C)CC)NC(=O)[C@H](CO)NC(=O)[C@H](CCCCN)NC(=O)[C@H]([C@@H](C)O)NC(=O)[C@@H]2CSSC[C@H](NC1=O)C(=O)N[C@@H](Cc1ccccc1)C(=O)N1CCC[C@@H]1C(=O)N[C@@H](CC(=O)O)C(=O)NCC(=O)N[C@@H](CCCCNC(=N)N)C(=O)N2 | 7.63 | 8.9 |  | 
CC[C@H](C)[C@@H]1NC(=O)[C@@H]2CCCN2C(=O)[C@@H]2CCCN2C(=O)[C@H]([C@@H](C)CC)NC(=O)[C@H](CO)NC(=O)[C@H](CCCCN)NC(=O)[C@H]([C@@H](C)O)NC(=O)[C@@H]2CSSC[C@H](NC1=O)C(=O)N[C@@H](Cc1c(F)c(F)c(F)c(F)c1F)C(=O)N1CCC[C@@H]1C(=O)N[C@@H](CC(=O)O)C(=O)NCC(=O)N[C@@H](CCCNC(=N)N)C(=O)N2 | 33.6 | 37.8 |  | 
CC[C@H](C)[C@@H]1NC(=O)[C@@H]2CCCN2C(=O)[C@@H]2CCCN2C(=O)[C@H]([C@@H](C)CC)NC(=O)[C@H](CO)NC(=O)[C@H](CCCCN)NC(=O)[C@H]([C@@H](C)O)NC(=O)[C@@H]2CSCSC[C@H](NC1=O)C(=O)N[C@@H](Cc1ccccc1)C(=O)N1CCC[C@@H]1C(=O)N[C@@H](CC(=O)O)C(=O)NCC(=O)N[C@@H](CCCNC(=N)N)C(=O)N2 | 10 | 62.5 | 0.16 | 
CC[C@H](C)[C@@H]1NC(=O)[C@@H]2CCCN2C(=O)[C@@H]2CCCN2C(=O)[C@H]([C@@H](C)CC)NC(=O)[C@H](CO)NC(=O)[C@H](CCCN)NC(=O)[C@H]([C@@H](C)O)NC(=O)[C@@H]2CSSC[C@H](NC1=O)C(=O)N[C@@H](Cc1ccccc1)C(=O)N1CCC[C@@H]1C(=O)N[C@@H](CC(=O)O)C(=O)NCC(=O)N[C@@H](CCCNC(=N)N)C(=O)N2 |  |  |  | inactive
CC[C@H](C)[C@@H]1NC(=O)[C@@H]2CCCN2C(=O)[C@@H]2CCCN2C(=O)[C@H]([C@@H](C)CC)NC(=O)[C@H](CO)NC(=O)[C@H](CCCCN)NC(=O)[C@H]([C@@H](C)O)NC(=O)[C@@H]2CSSC[C@H](NC1=O)C(=O)N[C@@H](Cc1ccccc1)C(=O)N1CCC[C@@H]1C(=O)N[C@@H](CC(=O)O)C(=O)NCC(=O)N[C@@H](CCCNC(N)=O)C(=O)N2 | 827 | 37 |  | 
CC[C@H](C)[C@@H]1NC(=O)[C@@H]2CCCN2C(=O)[C@@H]2CCCN2C(=O)[C@H]([C@@H](C)CC)NC(=O)[C@H](CO)NC(=O)[C@H](CCCCN)NC(=O)[C@H]([C@@H](C)O)NC(=O)[C@@H]2CSSC[C@H](NC1=O)C(=O)N[C@@H](Cc1ccc3ccccc3c1)C(=O)N1CCC[C@@H]1C(=O)N[C@@H](CC(=O)O)C(=O)NCC(=O)N[C@@H](CCCNC(=N)N)C(=O)N2 | 16.3 | 36 |  | 
